High-throughput results deposited in PubChem BioAssay by several laboratories.
MEX-5 binding = C. elegans MEX-5 TCR-2 RNA binding activity. Q9XUB2. MEX-5/FITC-TCR2 RNA binding, fluorescence polarization; active compounds read low. activity score (negative = inhibition of binding), % at 10 µM. hit rate 0.38% among 300,000. AID 1832;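 active = inhibition past about -25% in most replicates, and total fluorescence under double the plate's negative control median, limit read from the data; inconclusive = replicates evenly split on the limit, or fluorescence at least double controls; inactive = too little inhibition in most replicates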;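 note: 0% = DMSO and -100% = 5 µM competing unlabeled TCR2 RNA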
Target sequence (Q9XUB2 whole entry, looked up): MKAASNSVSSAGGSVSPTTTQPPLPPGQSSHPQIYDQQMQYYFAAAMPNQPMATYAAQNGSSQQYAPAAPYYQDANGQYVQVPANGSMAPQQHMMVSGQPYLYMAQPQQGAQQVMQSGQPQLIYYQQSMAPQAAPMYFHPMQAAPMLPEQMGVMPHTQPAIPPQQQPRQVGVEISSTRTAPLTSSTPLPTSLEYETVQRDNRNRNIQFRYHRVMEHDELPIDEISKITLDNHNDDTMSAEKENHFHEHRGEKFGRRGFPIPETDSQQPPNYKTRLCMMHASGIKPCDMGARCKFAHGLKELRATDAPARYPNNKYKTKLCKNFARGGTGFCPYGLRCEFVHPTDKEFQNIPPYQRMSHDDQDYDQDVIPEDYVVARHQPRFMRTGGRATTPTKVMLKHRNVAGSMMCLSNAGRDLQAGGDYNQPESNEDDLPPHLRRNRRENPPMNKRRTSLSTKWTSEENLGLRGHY
Runt-SMMHC FRET = Runt domain-CBFb-SMMHC interaction inhibition; Cerulean-Runt/Venus-CBFb-SMMHC FRET ratio 530/480, 1 h; inhibition, % at 20 µM; hit rate 0.74% among 220,000; AID 1434;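 active = mean inhibition across duplicate retests at 20 µM reaching about 50%, limit read from the data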;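 note: 0% = DMSO wells and 100% = wells with excess untagged CBFb-SMMHC; inhibitors lower the FRET ratio by blocking Runt binding to CBFb-SMMHC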
Runt-CBFb FRET = inhibitors of human RUNX1 Runt domain binding to CBFb | Q01196+Q13951 | Cerulean-Runt/Venus-CBFb FRET ratio 530/480, 1 h | inhibition, % at 20 µM | hit rate 0.46% among 220,000;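 active = inhibition over about 50% at 20 µM in the single-dose screen, limit read from the data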;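 note: 0% = DMSO wells and 100% = excess unlabeled CBFb competitor control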
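Measured by: fluorescence energy transfer, 422 nm excitation, 530/480 nm emission; Assay system: Cerulean-Runt domain; Medium: Tris pH 7.5 buffer with BSA; Measure: loss of energy transfer signal; Controls: 5 µM unlabeled CBFb as full-inhibition high control; Incubation: protein complex preformed 1 h, compound exposure 1 h, room temperature, dark.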
EBV gp42 inh = blocks Epstein-Barr virus glycoprotein 42 binding; inhibition, % (tested at 21.74 µM); Fluorescence polarization binding assay, mP read-out; AID 1085; Q1HVG2; hit rate 0.42% among 220,000
Target sequence (Q1HVG2 whole entry, looked up): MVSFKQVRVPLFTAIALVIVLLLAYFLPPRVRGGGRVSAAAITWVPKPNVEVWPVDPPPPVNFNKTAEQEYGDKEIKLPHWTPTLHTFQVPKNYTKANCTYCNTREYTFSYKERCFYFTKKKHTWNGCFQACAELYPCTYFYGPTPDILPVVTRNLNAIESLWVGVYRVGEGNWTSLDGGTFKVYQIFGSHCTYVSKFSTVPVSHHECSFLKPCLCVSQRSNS
RanGTP-Imp inh = disruptors of Ran-importin-beta complex formation – biochemical, FRET, CFP-Ran, YFP-importin-beta, homogeneous, primary screen; cell-free CFP-Ran/YFP-importin-beta FRET ratio; inhibition, % (test concentration not listed); hit rate 1.1% among 300,000;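 active = more than half of the replicate wells show a fall in the fluorescence ratio signal beyond about 16%, limit read from the data, passing the limit was not always enough; inconclusive = exactly half of the replicate wells pass the set limit; inactive = fewer than half of replicates pass the limit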;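 note: 0% = DMSO wells and 100% = Ran loaded with GDP instead of GTP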
PKD1 inh = PKD1 (human) kinase inhibition; Q15139; AID 797; inhibition, % (test concentration not listed); PKD1 kinase fluorescence polarization assay; hit rate 0.056% among 200,000
* = called active by the depositor; ? = inconclusive; . = not tested or not shown. Hits are enriched below; roughly 2% of the tested compounds scored in any of these assays. Cut-off read from the data, not from the text of the source, unless noted: active = inhibition above about 50%; inactive = the rest.

SMILES	MEX-5 binding	Runt-SMMHC FRET	Runt-CBFb FRET	EBV gp42 inh	RanGTP-Imp inh	PKD1 inh
Cc1ccc(C(=O)N2CCOCC2)cc1S(=O)(=O)N1CCCCC1	0.6	.	.	.	3.1	.
CN1CC=C2C(C#N)=C(N)C(C#N)(C#N)C(c3cccc(Cl)c3Cl)C2C1 (stereo not drawn)	-29.2*	62.0*	30.6	86.5*	37.3*	6.2
Cc1ccc(S(=O)(=O)CCSc2nc(C)cc(C(F)(F)F)c2C#N)cc1	-54.0*	-19.2	-7.2	-103.3	-2.7	-6.3
COc1ccccc1NC(=O)COc1coc(CN2CCN(c3ccccc3)CC2)cc1=O	-0.6	.	.	.	1.3	.
COc1ccc(OCC(NS(=O)(=O)c2ccc(-n3cnnn3)cc2)C(C)C)cc1 (stereo not drawn)	0.3	.	.	.	-0.2	.
CC(C)N1C(=O)S/C(=C\c2ccc(-c3ccc(Cl)c(C(=O)O)c3)o2)C1=O	-1.1	.	.	.	26.3*	.
COc1ccc(OCC(=O)Nc2cccc(-c3nc4ccccc4[nH]3)c2)cc1	-3.5	1.8	-1.9	-12.1	30.7*	13.4
Cc1nnc2ccc(-c3ccc(NS(=O)(=O)c4ccc(F)cc4F)cc3)nn12	-2.7	.	.	.	-0.5	.
CCN(CC(=O)Nc1ccc(C)c(S(=O)(=O)N2CCOCC2)c1)Cc1ccccc1	-1.4	.	.	.	5.9	.
O=C(NCCO)c1ccc2[nH]c3c(c2c1)CCCC3	-1.0	1.2	0.9	-20.5	18.3*	7.6
COc1ccc2cc(S(=O)(=O)c3ccccc3)c(=O)oc2c1	0.3	1.5	2.1	-8.0	0.9	.
Cc1cc(C)c2nc(N3CCCN(C(=O)c4ccco4)CC3)c(C#N)cc2c1	1.3	69.9*	13.0	12.9	89.0*	-2.8
Cc1nc2nc(-c3ccc(Cl)cc3)cn2nc1C	-18.6	57.2*	61.3*	-11.3	78.2*	0.8
Cc1cccn2c(=O)c3cc(C(=O)NCc4cccnc4)c(=N)n(C(C)C)c3nc12	-1.2	78.7*	19.3	24.9	182.5*	-8.3
CCCOc1ccc(-c2c(C(=O)N/N=C/C3CCCCC3)nnn2-c2nonc2N)cc1	-1.8	.	.	.	?	.
C=C(C)Cc1c(C)c(C#N)c2nc3ccccc3n2c1NCCCN(C)C	1.0	26.1	17.3	-10.7	38.1*	.
N#CC(=C1N=c2ccccc2=N1)c1c(O)[nH]c2ccccc12	.	-8.2	-2.2	-5.9	.	2.6
Cn1ncc(Br)c1NC(=O)CSc1ccc(Cl)cc1	1.9	-4.8	3.4	-11.4	-3.7	.
Cc1ccc(C(C(=O)NC2CCCCC2)N(Cc2cccnc2)C(=O)c2csnn2)cc1 (stereo not drawn)	-1.1	.	.	.	-3.5	.
COc1ccc(OC)c(C2C(C#N)=C(N)Oc3cc(N)ccc32)c1 (stereo not drawn)	3.7	32.9	30.2	0.3	46.7*	2.3
COC(=O)CCCC1=CC2=CC(=O)C(C)(OC(=O)C3CCCC3)C(=O)C2=CO1 (stereo not drawn)	-26.7*	-11.6	-9.9	10.8	-7.6	.
COC(=O)CCC(=O)c1ccc(OC)c(Cl)c1	-1.5	.	.	.	0.7	.
CN1CCN(c2nc3ccccn3c(=O)c2C=O)CC1	-4.9	.	.	.	99.7*	.
CCN(CC)S(=O)(=O)c1cccc(NC(=O)C2CC(=O)N(c3ccc4c(c3)OCCO4)C2)c1 (stereo not drawn)	-2.5	.	.	.	-3.7	.
COc1ccc(/C=C2\CCCC(C(=O)C(F)(F)F)=C2O)cc1OC	-34.2*	0.6	.	-6.2	4.2	-5.2
SMILES	MEX-5 binding	Runt-SMMHC FRET	Runt-CBFb FRET	EBV gp42 inh	RanGTP-Imp inh	PKD1 inh
O=Cc1c(N2CCCCC2)nc2ccccn2c1=O	0.8	-3.9	1.3	-5.0	-3.2	-4.9
Cc1ccc(Oc2nc3ccccn3c(=O)c2/C=C(\C#N)C(=O)NC2CCS(=O)(=O)C2)cc1 (stereo not drawn)	-8.1	81.5*	72.8*	21.1	29.4*	.
COC(=O)c1cc(C(=O)c2ccc(Cl)cc2)n2c(=O)/c(=C\N(C)C)sc12	.	-105.2	-39.1	61.6*	-3.9	-9.7
N#CC1=C(N)C(C#N)(C#N)[C@H](c2ccoc2)[C@H]2CN(Cc3ccccc3)CC=C12	-46.2*	57.4*	39.6	90.1*	107.3*	11.7
O=C(NNC(=O)C1CCCO1)c1ccc(F)cc1 (stereo not drawn)	-0.2	-1.4	3.3	-11.5	-5.4	-1.1
CCOc1ccccc1C1C(C#N)=C(N)Oc2cc(N)ccc21 (stereo not drawn)	-0.6	105.1*	11.7	-13.5	138.9*	-10.7
CN1C(=O)c2cccc3c(S(=O)(=O)N(C)C)ccc1c23	-1.0	.	.	.	18.7*	.
CCOC(=O)N1CCN(c2nc(-c3ccccc3)c3cc(C)ccc3n2)CC1	2.3	.	.	.	18.2*	.
Cc1ccc(S(=O)(=O)N2CCC(C(=O)Nc3ccc(S(=O)(=O)N4CCCC4)cc3)CC2)cc1C	2.2	.	.	.	2.2	.
CCOc1ccc(/C=C2\CCCc3c2nc2ccccc2c3C(=O)O)cc1OC	?	.	.	.	29.0*	.
O=C(Cc1nc2ccccc2s1)c1ccc(O)cc1O	-1.2	114.0*	35.7	-10.6	0.0	-13.0
COc1ccc(NC(=O)c2ccc(COc3ccccc3OC)o2)cc1OC	2.0	-4.9	-1.1	-32.1	13.3*	-12.6
COc1cc(C(=O)N[C@H](C(=O)Nc2nnc(C3CC3)s2)C(C)C)cc(OC)c1OC	-0.5	-0.1	-1.9	-2.9	4.6	.
O=C(CCn1cnnn1)Nc1ccc(F)cc1	-0.3	-2.8	1.8	1.4	0.2	-2.0
CCC(=O)Nc1c(S(=O)(=O)c2ccc(C)cc2)c2nc3ccccc3nc2n1C(C)c1ccccc1 (stereo not drawn)	-0.8	74.9*	37.0	18.6	4.4	2.3
CN(C)c1ccc(C(=O)/C=C/c2cccnc2)cc1	-17.7	.	.	.	4.4	.
CCOc1ccc(N(CC(=O)NC2CCCCC2)C(=O)CCC(=O)Nc2nc(C)cs2)cc1	0.6	.	.	.	1.7	.
COc1ccc(-c2cc(-c3ccco3)[nH]c(=O)c2C#N)cc1	-8.4	85.5*	21.7	3.1	6.6	.
O=C(N/N=C/c1cccnc1)c1cc(O)c(O)c(O)c1	-31.0*	.	.	.	?	.
CN1CCCC1CCNc1ccc2sc3ccccc3c(=O)c2c1 (stereo not drawn)	-5.0	.	.	.	-193.3	.
O=C(Nc1ccc(N2CCOCC2)cc1)C1CCN(S(=O)(=O)c2ccccc2F)CC1	-4.7	-3.4	2.7	-20.8	?	.
Cc1cccn2c(=O)c(/C=C(\C#N)C(=O)NC3CCS(=O)(=O)C3)c(Oc3ccccc3Cl)nc12 (stereo not drawn)	-6.7	.	.	.	160.1*	.
CC(=O)C1=C(c2ccccc2)NC(=O)NC1c1ccc(O)c(O)c1 (stereo not drawn)	-28.8*	20.9	31.2	0.1	-2.6	-1.5
Cc1ccc(-c2nc3cccnc3s2)cc1NS(=O)(=O)c1cccs1	-3.4	-3.3	1.0	-5.6	0.1	-0.9
